Measurements: PubChem BioAssay
Results filed as inconclusive are left out.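 Rule for the calls, unless noted: active = inhibition over a set limit, the all-compound mean plus 3 SD, in both replicate runs; inconclusive = over that limit in just one replicate run; inactive = at or under that limit in both runs.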

Assays:
[1] = S. cerevisiae growth inhibition in permissive medium (OD615), pilot counter-assay for S. cerevisiae lifespan shortening project, permissive growth control (AID 705;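 active = growth inhibition above 25% in both replicates, a cutoff set 3 SD above the mean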); conditions: OD615, 24 h, at 10 µM, stronger effect = higher value
Summary of the method: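 Timing: 24 h exposure, 30 °C / Material: Saccharomyces cerevisiae strain carrying genetically modified DeaD replicative-lifespan system / Signal: OD at 615 nm / Compound: 10 µM single dose, 0.25% DMSO / Medium: SC raffinose/galactose permissive medium / Evaluation: reduction in yeast growth (OD615)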

[2] = S. cerevisiae growth inhibition in restrictive medium, OD615, pilot screen, restrictive growth control, yeast lifespan reduction project (AID 706;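 active = growth inhibition above a set limit, 3 SD over mean compound inhibition, in both replicates, cut at about 43% in these data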;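 note: modified DeaD lifespan yeast strain shifted to restrictive glucose medium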); conditions: OD615, 48 h, at 10 µM, stronger effect = higher value
Summary of the method: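 System: Engineered S. cerevisiae DeaD strain | Detection: OD615 | Buffer or medium: CSMM-D glucose medium | Doses: 10 µM compound, 0.25% DMSO | Timing: 4 h pre-growth plus 48 h compound exposure, 30 °C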

[3] = doxorubicin toxicity protection in MRP-1 cells – H69AR cells, CellTiter-Glo, duplicate, MRP-1 activator project, pilot screen (AID 807;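 active = viability increase at or above a cutoff of the median across tested compounds plus 3 SD, cut at about 8.5% in these data, passing the limit was not always enough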;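 note: compound pretreatment 18-22 h then 72 h combined with doxorubicin; 0% = doxorubicin alone and 100% = vehicle without doxorubicin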); conditions: H69AR viability with doxorubicin, CellTiter-Glo luminescence; at 10 µM; stronger effect = higher value
[4] = viability of HCT116 without oncogenic beta-catenin – human colon tumor cells, pilot screen (AID 823;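 active = cell viability at or below a set limit in both duplicate runs, the limit being the all-compound median minus 4 SD, cut at about 23% in these data, passing the limit was not always enough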;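 note: 0% = wells killed by 20 µM Hyamine and 100% = untreated DMSO cell wells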); conditions: HCT116 beta-catenin knockout viability, CellTiter-Glo, 60 h; at 10 µM; stronger effect = lower value
[5] = viability of PTEN-null HCT116 cells – cell-based, HCT116 clonal line, CellTiter-Glo, pilot screen (AID 824;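 active = viability at or below 27.92% in each of two runs, the all-compound median minus 4 SD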;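 note: 0% = 20 µM Hyamine control and 100% = vehicle cell control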); conditions: HCT116 PTEN-deleted viability, 60 h, at 10 µM, stronger effect = lower value
[6] = RAM pathway blockade in budding yeast – dse1pr::URA3 reporter, 5-FOA selection, pilot screen (AID 869);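 note: 0% = DMSO wells with no growth and 100% = 10 µM 1-NA-PP1 with full growth; RAM network block rescues cells from 5-FOA so hits raise OD615 growth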; conditions: S. cerevisiae dse1pr::URA3 5-FOA growth, OD615, 2 d; at 10 µM; stronger effect = higher value; strain carries analog-sensitive mutant Cbk1 kinase
[7] = RAM signaling pathway blockade in yeast – S. cerevisiae, Pdr1DBD-CYC8 efflux-inhibited sensitized strain, primary screen (AID 1298;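 active = RAM network inhibition above 8.4% in each of two replicates, 3 SD over the compound average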;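 note: 0% = DMSO untreated cells without growth and 100% = 10 µM 1-NA-PP1 full growth; higher means more yeast growth rescued from 5-FOA killing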); conditions: S. cerevisiae cbk1-as DSE1-URA3 strain, 5-FOA growth OD615, 2 d; at 50 µM; stronger effect = higher value

CC(=O)NC(O)C(=O)c1ccccc1 (stereo unspecified)
inactive: growth inhibition [1] 5.71% | growth inhibition [2] 3.38% | viability increase [3] -2.24% | viability [4] 97% | viability [5] 89.6% | inhibition [6] -0.095% | RAM network inhibition [7] 3.35%

COc1ccccc1NC(=O)Nc1ccnn1C1CCCCC1
inactive: growth inhibition [1] -7.38% | growth inhibition [2] -10.3% | viability increase [3] -0.89% | viability [4] 92.2% | viability [5] 94.1% | inhibition [6] 2.41% | RAM network inhibition [7] 0.5%

Cc1ccc(CN2CCNC(=O)C2CC(=O)O)o1 (stereo unspecified)
inactive: growth inhibition [1] -8.29% | growth inhibition [2] 2.8% | viability increase [3] -0.83% | viability [4] 105% | viability [5] 104% | inhibition [6] 1.5% | RAM network inhibition [7] 2.4%

CCOC(=O)N1CCN(C(=O)C2CCN(Cc3nc(-c4ccccc4C)oc3C)CC2)CC1
inactive: growth inhibition [1] -13.5% | growth inhibition [2] -31.5% | viability increase [3] -1.65% | viability [4] 85.3% | viability [5] 88% | inhibition [6] 0.75% | RAM network inhibition [7] 1.63%

COc1ccc(NC(=O)C2=C(C)NC(=O)NC2c2cccc(OC)c2OC)c(OC)c1 (stereo unspecified)
inactive: growth inhibition [1] -15.4% | growth inhibition [2] -22.3% | viability increase [3] 0.09% | viability [4] 103% | viability [5] 103% | inhibition [6] 0.405% | RAM network inhibition [7] -1.04%

O=S(=O)(c1ccc(-c2cn3ccccc3n2)cc1)N1CCOCC1
inactive: growth inhibition [1] 1.49% | growth inhibition [2] -12.4% | viability increase [3] -3.55% | viability [4] 86.7% | viability [5] 97.3% | inhibition [6] 1.14% | RAM network inhibition [7] 3.9%

Cn1nc(-c2ccc(Cl)cc2)c2cc(C(=O)NCc3ccco3)sc21
inactive: growth inhibition [1] -1.08% | growth inhibition [2] -3.58% | viability increase [3] -7.27% | viability [4] 59.6% | viability [5] 47% | inhibition [6] 2.54% | RAM network inhibition [7] 5.89%

O=C(NC1=NCCS1)c1csc2ccccc12
inactive: growth inhibition [1] -9.29% | growth inhibition [2] 27.3% | viability increase [3] -3.86% | viability [4] 74% | viability [5] 79% | inhibition [6] 1.16% | RAM network inhibition [7] 1.26%

Brc1cccc(-c2nnc3sc(CNC4CCCC4)cn23)c1
inactive: growth inhibition [1] -6.88% | growth inhibition [2] 5.62% | viability increase [3] -0.97% | viability [4] 95.7% | viability [5] 89.6% | inhibition [6] 1.56% | RAM network inhibition [7] 3.26%

CCOCCn1c(COc2ccccc2)nc2ccccc21
inactive: growth inhibition [1] -6.72% | growth inhibition [2] 1.93% | viability increase [3] -2.53% | viability [4] 83.8% | viability [5] 81.9% | inhibition [6] 1.88% | RAM network inhibition [7] 6.89%

COc1ccc(NC(=O)CSc2nnc(-c3ccc(C)cc3)n2N)cc1
inactive: growth inhibition [1] -3.98% | growth inhibition [2] -4.99% | viability increase [3] 0.54% | viability [4] 100% | viability [5] 92.8% | inhibition [6] 1.1% | RAM network inhibition [7] 2.69%

O=C(CSc1ccccc1)NCc1cccnc1
inactive: growth inhibition [1] -4.86% | growth inhibition [2] -3.68% | viability increase [3] -1.64% | viability [4] 99.5% | viability [5] 97% | inhibition [6] 0.995% | RAM network inhibition [7] 0.53%

Cn1c(=O)c2cc(S(=O)(=O)NC(C(=O)NCc3cccnc3)c3ccccc3)ccc2n(C)c1=O (stereo unspecified)
inactive: growth inhibition [1] -17% | growth inhibition [2] -18.3% | viability increase [3] -1.54% | viability [4] 91.2% | viability [5] 94.2% | inhibition [6] 1.32% | RAM network inhibition [7] 1.81%

CCOC(=O)C1=C(C)Nc2nc(C)nn2C1c1ccc(OC)c(OC)c1 (stereo unspecified)
inactive: growth inhibition [1] -6.55% | growth inhibition [2] -3.96% | viability increase [3] -3.45% | viability [4] 99.5% | viability [5] 102% | inhibition [6] 0.77% | RAM network inhibition [7] 0.06%

COCc1cc(C)nc(SCC(=O)Nc2cccc3cccnc23)c1C#N
inactive: growth inhibition [1] -15.3% | growth inhibition [2] -12.6% | viability increase [3] -1.44% | viability [4] 88.1% | viability [5] 86.4% | inhibition [6] 1.2% | RAM network inhibition [7] 8.57%

O=C(NCS(=O)(=O)c1ccccc1)c1ccccc1
inactive: growth inhibition [1] -15.4% | growth inhibition [2] -4.22% | viability increase [3] -0.04% | viability [4] 101% | viability [5] 101% | inhibition [6] 0.675% | RAM network inhibition [7] 1.79%

COCCOC(=O)C1=C(C)NC(=O)NC1C1CC=CCC1 (stereo unspecified)
inactive: growth inhibition [1] -6.74% | growth inhibition [2] -6.73% | viability increase [3] 0.63% | viability [4] 91.5% | viability [5] 101% | inhibition [6] 1.45% | RAM network inhibition [7] 5.08%

CN(CC(CC(=O)Nc1nncs1)c1ccccc1)S(=O)(=O)c1ccccc1 (stereo unspecified)
inactive: growth inhibition [1] -13.9% | growth inhibition [2] -11.4% | viability increase [3] -1.16% | viability [4] 96.2% | viability [5] 81.2% | inhibition [6] 1.82% | RAM network inhibition [7] 3.38%

O=c1nc2scc(-c3ccccc3)n2c2ccccc12
inactive: growth inhibition [1] -14.7% | growth inhibition [2] -0.83% | viability increase [3] -2.24% | viability [4] 94.1% | viability [5] 97.1% | inhibition [6] 4.32% | RAM network inhibition [7] 7.95%

CCn1cc(SCC(N)=O)c2ccccc21
inactive: growth inhibition [1] -13.8% | growth inhibition [2] -17.4% | viability increase [3] 0.17% | viability [4] 99.1% | viability [5] 92.3% | inhibition [6] 1.14% | RAM network inhibition [7] 8.71%

O=C(C(Cc1ccccc1)n1cccc1)N1CCN(C2CCCCC2)CC1 (stereo unspecified)
inactive: growth inhibition [1] -10.9% | growth inhibition [2] -3.01% | viability increase [3] -3.47% | viability [4] 81.8% | viability [5] 88.7% | inhibition [6] 1.42% | RAM network inhibition [7] 8.24%

O=C(Nc1cccc2ccccc12)N1CCN(c2ccc(F)cc2)CC1
inactive: growth inhibition [1] -12.3% | growth inhibition [2] -14.3% | viability increase [3] -1.74% | viability [4] 98.6% | viability [5] 98.8% | inhibition [6] 1.88% | RAM network inhibition [7] 3.08%

CCOC(=O)c1ccc(Nc2ccc(-c3ccc(OC)c(OC)c3)nn2)cc1
inactive: growth inhibition [1] -6.25% | growth inhibition [2] -20% | viability increase [3] -5.24% | viability [4] 80.8% | viability [5] 77.2% | inhibition [6] 2.08% | RAM network inhibition [7] 3.37%
